Measurements reported in PMC9096626 (RSC Advances, 2022).

Legend:
[1] = iEDDA cycloaddition kinetics with TCO-OH; conditions: water : DMSO (4 : 1), 37 °C
Summary of the method: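 Pseudo-first-order runs at 37 °C used varied TCO-OH concentrations at 10- to 50-fold excess over the tetrazine amino acid. Full spectra (700–200 nm) were followed by time-resolved UV-Vis and fitted as single-step kinetics to give kobs. Second-order rate constants came from the slope of kobs against [TCO-OH].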

[2] = tested on: Somatostatin receptor type 2 (SSTR2); conditions: statement in words; cited from earlier work

Compound	iEDDA cycloaddition rate relative to methyl analogue 4b [1]	affinity for Somatostatin receptor type 2 (SSTR2) [2]
Cl.N[C@@H](CC1=CCC(O)(c2nncnn2)C=C1)C(=O)O (stereo partly drawn) [4a]	14 times	–
Cl.N[C@@H](Cc1ccc(Oc2nnc(-c3ccccc3)nn2)cc1)C(=O)O [4c]	three times faster than 4b	–
octreotide	–	high affinity
